The results in this text go back to ChEMBL document CHEMBL1781899, “Synthesis of N-substituted 2-[(1E)-alkenyl]-4-(1H)-quinolone derivatives as antimycobacterial agents against non-tubercular mycobacteria” (Eur J Med Chem, 2011).

Data set [1] deals with Mycolicibacterium smegmatis. Description: Antimycobacterial activity against Mycobacterium smegmatis ATCC 14468 after 3 days by MTT assay. The data set is classed as functional. As to conditions: ATCC 14468, 72 h. (Tetrazolium assays rely on reduction of a dye to a coloured formazan, in cell work by metabolically active cells.)
Data set [2] can be described thus: Cytotoxicity against human MRC5 cells assessed as cell viability at 30 uM after 72 hrs by XTT assay. Format: cell-based. As to conditions: read-out: Activity. The method, boiled down:
(§1)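 MRC-5 cells seeded at 5 × 10^4 cells/well and grown 24 h in MEM. Compounds came from fresh ethanol stocks; solvent control was 0.1% ethanol. 72 h exposure at 37 °C, 5% CO2. XTT plus electron-coupling reagent (50:1) added for 4 h. Viability expressed as % of solvent control, triplicate on at least two plates (n = 6), mean ± SEM.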

Data set [3] in a line: Cytotoxicity against human MRC5 cells assessed as cell viability at 100 uM after 72 hrs by XTT assay. Format: cell-based. The settings on record: read-out: Activity. In a few lines: as §1
A further data set relates to Mycolicibacterium phlei. Description: Antimycobacterial activity against Mycobacterium phlei ATCC 11758 after 3 days by MTT assay. Format: functional. The settings on record: ATCC 11758, 72 h.
Data set [4] has as its system Mycolicibacterium smegmatis. Nature of the data set: Antimycobacterial activity against Mycobacterium smegmatis mc2155 after 3 days by MTT assay. Format: functional. As to conditions: mc2155, 72 h. In a few lines: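 Broth microdilution MIC. Inoculum grown on Columbia blood agar with 7% defibrinated horse blood, suspended in 0.9% NaCl to 5 × 10^5 cells/mL. Sterile, growth and isoniazid controls were included. Incubated 3 days at 37 °C; methanolic MTT added, dark violet indicating growth. Tests repeated three times.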

Data set [5] deals with Mycolicibacterium fortuitum. Description: Antimycobacterial activity against Mycobacterium fortuitum ATCC 6841 after 3 days by MTT assay. The data set is classed as functional. As to conditions: ATCC 6841, 72 h.
A short description of data set [6]: Cytotoxicity against human MRC5 cells assessed as cell viability at 0.12 uM after 72 hrs by XTT proliferation assay. Format: cell-based. The settings on record: read-out: Activity.

Each structure is given as a SMILES string. In brackets after ≈: the same amount, converted by molar mass.

By MIC is commonly meant the lowest concentration that inhibits growth of the organism. A high value points to weaker potency. The compound `CCCCCCCCCC/C=C/c1cc(=O)c2ccccc2n1CCCCC` registered an MIC in data set [1] of 8 µg/mL (≈ 21 µM). For the same compound, the viability at 72 h, 30 µM in data set [2] turned out to be 31.6%. Further, in data set [3], the viability at 72 h, 100 µM was determined as 0.25%.

In data set [1], `CCCCCCC/C=C/c1cc(=O)c2ccccc2n1CC` had an MIC of 8 µg/mL (≈ 26.9 µM). In data set [2], the viability at 72 h, 30 µM was 96.6%. The viability at 72 h, 100 µM in data set [3] worked out at 52.6%.

Turning to `CCCCCCC/C=C/c1cc(=O)c2ccccc2n1CCC`, the MIC in data set [1] turned out to be 4 µg/mL (≈ 12.8 µM). Also, in data set [2], the viability at 72 h, 30 µM stood at 32.9%. The viability at 72 h, 100 µM in data set [3] worked out at 7.4%.

For the compound `C=CCn1c(/C=C/CCCCCCC)cc(=O)c2ccccc21`, 8 µg/mL (≈ 25.9 µM) was the least that counted as inhibitory in data set [1] (MIC). Further, the viability at 72 h, 30 µM in data set [2] worked out at 10.1%. Besides, the viability at 72 h, 100 µM in data set [3] amounted to 0.53%.

On to `C#CCn1c(/C=C/CCCCCCC)cc(=O)c2ccccc21`, for which the MIC is 4 µg/mL (≈ 13 µM) against Mycolicibacterium phlei, 2 µg/mL (≈ 6.51 µM) in data set [1], 2 µg/mL (≈ 6.51 µM) in data set [4] and 32 µg/mL (≈ 104 µM) in data set [5]. In data set [2], the viability at 72 h, 30 µM is 71.1%. Besides, in data set [3], the viability at 72 h, 100 µM is 63.9%.

The compound `CCCCCCCC/C=C/c1cc(=O)c2ccccc2n1CC` displayed an MIC in data set [1] of 4 µg/mL (≈ 12.8 µM). In data set [2], the viability at 72 h, 30 µM was found to be 39.2%. Besides, the viability at 72 h, 100 µM in data set [3] is 0.53%.

Turning to `CCCCCCCC/C=C/c1cc(=O)c2ccccc2n1CCC`, the MIC (in the data set with Mycolicibacterium phlei; in data set [1]; in data set [4]; in data set [5]) was 2 µg/mL (≈ 6.14 µM) each time. The viability at 72 h, 30 µM in data set [2] is 56.1%. Also, in data set [3], the viability at 72 h, 100 µM is 0.5%.

As for `C=CCn1c(/C=C/CCCCCCCC)cc(=O)c2ccccc21`, the MIC was 2 µg/mL (≈ 6.18 µM) in the data set on Mycolicibacterium phlei, 2 µg/mL (≈ 6.18 µM) in data set [1], 1 µg/mL (≈ 3.09 µM) in data set [4] and 4 µg/mL (≈ 12.4 µM) in data set [5]. For the same compound, the viability at 72 h, 30 µM in data set [2] turned out to be 33%. Moreover, the viability at 72 h, 100 µM in data set [3] is 0.63%.

For `C#CCn1c(/C=C/CCCCCCCC)cc(=O)c2ccccc21`, in data set [1], the lowest concentration to inhibit growth (MIC) was 16 µg/mL (≈ 49.8 µM). Further, the viability at 72 h, 30 µM in data set [2] stood at 43.6%. In addition, the viability at 72 h, 100 µM in data set [3] is 0.4%.

With `CCCCCCCC/C=C/c1cc(=O)c2ccccc2n1CCCCC`, the MIC came to 4 µg/mL (≈ 11.3 µM) against Mycolicibacterium phlei, 2 µg/mL (≈ 5.66 µM) in data set [1], 1 µg/mL (≈ 2.83 µM) in data set [4] and 4 µg/mL (≈ 11.3 µM) in data set [5]. For the same compound, the viability at 72 h, 30 µM in data set [2] was 61.7%. Further, in data set [3], the viability at 72 h, 100 µM is 0.46%.

Regarding `C#CCn1c(/C=C/CCCCCCCCC)cc(=O)c2ccccc21`, 4 µg/mL (≈ 11.9 µM) was the least that counted as inhibitory in data set [1] (MIC). Besides, the viability at 72 h, 30 µM in data set [2] amounted to 92.3%. In data set [3], the viability at 72 h, 100 µM came to 26.3%.

In data set [1], `CCCCCCCCC/C=C/c1cc(=O)c2ccccc2n1CCCCC` returned an MIC of 4 µg/mL (≈ 10.9 µM). Moreover, the viability at 72 h, 30 µM in data set [2] turned out to be 41.6%. Also, the viability at 72 h, 100 µM in data set [3] came out at 0.38%.

Regarding `C#CCn1c(/C=C/CCCCCCCCCC)cc(=O)c2ccccc21`, it took 64 µg/mL (≈ 183 µM) to inhibit growth in data set [1] (MIC). Moreover, the viability at 72 h, 30 µM in data set [2] stood at 40.7%. Further, in data set [3], the viability at 72 h, 100 µM is 0.64%.

Turning to `CCCCCCCCCC/C=C/c1cc(=O)c2ccccc2n1CCCC`, inhibition of growth in data set [1] (MIC) required 4 µg/mL (≈ 10.9 µM). Moreover, the viability at 72 h, 30 µM in data set [2] came to 42.4%. Also, the viability at 72 h, 100 µM in data set [3] stood at 0.45%.

As for `C=CCn1c(/C=C/CCCCCCCCCCC)cc(=O)c2ccccc21`, in data set [1], 4 µg/mL (≈ 10.9 µM) was the least that counted as inhibitory (MIC). In addition, in data set [2], the viability at 72 h, 30 µM is 17.9%. Moreover, in data set [3], the viability at 72 h, 100 µM amounted to 1.06%.

Regarding `CCCCCCCCCCC/C=C/c1cc(=O)c2ccccc2n1CCCCC`, in data set [1], the MIC came to 128 µg/mL (≈ 324 µM). Besides, the viability at 72 h, 30 µM in data set [2] was found to be 11.7%. In addition, the viability at 72 h, 100 µM in data set [3] turned out to be 0.25%.

`CCCCCCCCCCCC/C=C/c1cc(=O)c2ccccc2n1CCC` had an MIC in data set [1] of 16 µg/mL (≈ 41.9 µM). For the same compound, the viability at 72 h, 30 µM in data set [2] worked out at 42.6%. Moreover, the viability at 72 h, 100 µM in data set [3] came to 0.72%.

In data set [1], `C=CCn1c(/C=C/CCCCCCCCCCCC)cc(=O)c2ccccc21` displayed an MIC of 16 µg/mL (≈ 42.2 µM). Moreover, in data set [2], the viability at 72 h, 30 µM came to 98.2%. Besides, in data set [3], the viability at 72 h, 100 µM was found to be 0.7%.

In turn, `C#CCn1c(/C=C/CCCCCCCCCCCC)cc(=O)c2ccccc21` came in with an MIC in data set [1] of 128 µg/mL (≈ 339 µM). The viability at 72 h, 30 µM in data set [2] turned out to be 100%. Also, in data set [3], the viability at 72 h, 100 µM is 10%.

Compound `CCCCCCCCCCCC/C=C/c1cc(=O)c2ccccc2n1CCCC` gave an MIC in data set [1] of 128 µg/mL (≈ 324 µM). In data set [2], the viability at 72 h, 30 µM came to 10.9%. Besides, the viability at 72 h, 100 µM in data set [3] came to 0.51%.

With `O=C(O)c1cn(C2CC2)c2cc(N3CCNCC3)c(F)cc2c1=O` [CIPROFLOXACIN], the MIC in data set [1] worked out at 0.125 µg/mL (≈ 0.377 µM).

Regarding `CC[C@@H](CO)NCCN[C@@H](CC)CO` [ETHAMBUTOL], the MIC against Mycolicibacterium phlei stood at 4 µg/mL (≈ 19.6 µM); in data set [1] it was 2 µg/mL (≈ 9.79 µM); in data set [4], 4 µg/mL (≈ 19.6 µM); in data set [5], 16 µg/mL (≈ 78.3 µM).

Consider `NNC(=O)c1ccncc1` [ISONIAZID], for which the MIC against Mycolicibacterium phlei was 16 µg/mL (≈ 117 µM); in data set [1], 4 µg/mL (≈ 29.2 µM); in data set [4], 4 µg/mL (≈ 29.2 µM); in data set [5], 1 µg/mL (≈ 7.29 µM).

As to `CC[C@]1(O)C[C@@H]2CN(CCc3c([nH]c4ccccc34)[C@@](C(=O)OC)(c3cc4c(cc3OC)N(C)[C@H]3[C@@](O)(C(=O)OC)[C@H](OC(C)=O)[C@]5(CC)C=CCN6CC[C@]43[C@@H]65)C2)C1` [VINBLASTINE], in data set [6], the viability at 72 h, 0.12 µM is 60.1%.
